Experimental data from ChEMBL document CHEMBL4145622, “Banksialactones and Banksiamarins: Isochromanones and Isocoumarins from an Australian Fungus, Aspergillus banksianus” (2018).
In brackets after ≈: the same amount, converted by molar mass. Activity calls are given as the source filed them. The rule behind the calls is not given here.

How the values were obtained:
[1] = tested on: Tritrichomonas suis; test: Antiprotozoal activity against Tritrichomonas foetus KV1; type: functional
Outline: (§1)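 Trophozoites seeded at 4 × 10^4 cells/mL in medium containing tryptone, yeast extract, glucose, L-cysteine, phosphates, ascorbic acid, FeSO4 and 10% newborn calf serum. Compound range 100 to 0.05 μg/mL in 1% DMSO. Plates held anaerobically at 37 °C.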

[2] = tested on: Bacillus spizizenii; test: Antibacterial activity against Bacillus subtilis ATCC 6633 after 48 hrs by resazurin dye based assay; type: functional; conditions: for MIC: ATCC 6633, 48 h
Outline: (§2)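 Bacteria pre-grown 24 h in nutrient broth at 28 °C, 100−250 rpm, diluted to 0.01 absorbance unit per mL. Inoculated into wells of compound dispersed in nutrient agar with resazurin (12.5 μg/mL). Test range 100 to 0.05 μg/mL (2-fold dilutions, 1% DMSO). Incubated 48 h at 28 °C. MIC read visually by blue-to-pink colour change.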

[3] = tested on: Escherichia coli; test: Antibacterial activity against Escherichia coli ATCC 25922 after 48 hrs by resazurin dye based assay; type: functional, organism-based; outline: as §2
[4] = tested on: Saccharomyces cerevisiae; test: Antifungal activity against Saccharomyces cerevisiae ATCC 9763 after 48 hrs by bromocresol green dye based assay; type: functional; conditions: ATCC 9763, 48 h
Outline: (§3)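 S. cerevisiae grown 24 h in 1% malt extract broth, 250 rpm, 24 °C, diluted to 0.03 absorbance unit per mL. Inoculated onto compound in malt extract agar with bromocresol green (50 μg/mL). 2-fold series from 100 to 0.05 μg/mL in 1% DMSO. Incubated at 24 °C for 48 h. MIC read visually by blue-to-yellow colour change.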

[5] = tested on: Candida albicans; test: Antifungal activity against Candida albicans ATCC 10231 after 48 hrs by bromocresol green dye based assay; type: functional, organism-based
Outline: as §3, with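 “C. albicans” for “S. cerevisiae”, “0.005” for “0.03”, “Test range” for “2-fold series from”, “Incubated” for “Incubated at”, “°C,” for “°C for”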

[6] = (§4) Cytotoxicity against mouse NS1 cells after 48 hrs by resazurin dye based assay; type: functional
Outline: (§5)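 NS-1 myeloma cells seeded at 50 000 cells/mL in DMEM + 10% FBS + 1% penicillin/streptomycin, 37 °C, 5% CO2. Compound range 100 to 0.05 μg/mL (2-fold dilutions, 1% DMSO). Resazurin (250 μg/mL, 10 μL) added at 48 h, then incubated a further 48 h. MIC end point read visually.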

[7] = organism: Mus musculus; test: as §4; type: functional; outline: as §5
[8] = tested on: Saccharomyces cerevisiae; test: Antifungal activity against Saccharomyces cerevisiae ATCC 9763 up to 100 ug/ml 48 hrs by bromocresol green dye based assay; type: functional, organism-based; outline: as §3
[9] = tested on: Bacillus spizizenii; test: Antibacterial activity against Bacillus subtilis ATCC 6633 up to 100 ug/ml 48 hrs by resazurin dye based assay; type: functional, organism-based; outline: as §2
[10] = organism: Mus musculus; test: Cytotoxicity against mouse NS1 cells up to 100 ug/ml 48 hrs by resazurin dye based assay; type: functional, cell-based; outline: as §5
[11] = tested on: Tritrichomonas suis; test: Antiprotozoal activity against Tritrichomonas foetus KV1 up to 100 ug/ml; type: functional, organism-based; outline: as §1

| Structure (SMILES) | Activity [3] | Activity [5] | Activity [1] | Activity [2] | Activity [7] | other results |
| --- | --- | --- | --- | --- | --- | --- |
| COc1cc(O)c2c(c1C)[C@H](C)[C@](O)(COC(=O)c1c(C)c(C)c(O)c(C)c1O)OC2=O | inactive | inactive | – | – | – | MIC [1]: 50 µg/mL (≈ 112 µM); MIC [2]: 25 µg/mL (≈ 56 µM); MIC [4]: 50 µg/mL (≈ 112 µM); MIC [6]: 100 µg/mL (≈ 224 µM) |
| COc1cc(O)c2c(c1C)[C@H](C)[C@](O)(C[S+](C)[O-])OC2=O (some centres not stated) | inactive | inactive | inactive | inactive | inactive | – |
| COc1cc(O)c2c(c1C)[C@H](C)[C@](O)(CSCC(O)C(=O)O)OC2=O (some centres not stated) | inactive | inactive | inactive | inactive | inactive | – |
| Clc1ccccc1C(c1ccccc1)(c1ccccc1)n1ccnc1 [CLOTRIMAZOLE] | – | – | – | – | – | MIC [4]: 0.2 µg/mL (≈ 0.58 µM) |
| COc1cc(O)c2c(c1C)[C@](C)(O)[C@H](C)OC2=O | inactive | inactive | inactive | inactive | inactive | – |
| CC1(C)S[C@@H]2[C@H](NC(=O)[C@H](N)c3ccccc3)C(=O)N2[C@H]1C(=O)O [AMPICILLIN] | – | – | – | – | – | MIC [2]: 0.4 µg/mL (≈ 1.14 µM) |
| COc1cc(O)c2c(c1C)[C@H](C)[C@](O)(COC(=O)c1c(C)cc3c(c1O)C(=O)c1c(O)cc(O)cc1C3=O)OC2=O | inactive | inactive | – | – | – | Activity [8]: inactive; MIC [1]: 12.5 µg/mL (≈ 22.1 µM); MIC [2]: 25 µg/mL (≈ 44.3 µM); MIC [6]: 100 µg/mL (≈ 177 µM) |
| COc1cc(O)cc2c1C(=O)c1c(O)cc(C)cc1C2=O [QUESTIN] | inactive | inactive | – | – | – | Activity [8]: inactive; MIC [1]: 12.5 µg/mL (≈ 44 µM); Activity [9]: inactive; Activity [10]: inactive |
| O=c1[nH]cc(F)c(=O)[nH]1 [FLUOROURACIL] | – | – | – | – | – | MIC [6]: 0.8 µg/mL (≈ 6.15 µM) |
| COc1cc(O)c2c(c1C)[C@H](C)[C@](O)(CO)OC2=O | inactive | inactive | inactive | inactive | inactive | – |
| COc1cc(O)c2c(c1C)[C@H](C)[C@H](CO)OC2=O | inactive | inactive | inactive | inactive | inactive | – |
| COC(=O)Nc1nc2cc(C(=O)c3ccccc3)ccc2[nH]1 [MEBENDAZOLE] | – | – | – | – | – | MIC [1]: 1.6 µg/mL (≈ 5.42 µM) |
| COc1cc(OC)c2c(c1C)[C@](C)(O)[C@H](C)OC2=O | inactive | inactive | inactive | inactive | inactive | – |
| Cc1c(O)cc(O)c2c1[C@H](C)[C@](O)(CO)OC2=O | inactive | inactive | inactive | inactive | inactive | – |
| COc1cc(O)c2c(c1C)[C@H](C)[C@](O)(COC(=O)c1c(O)cc(O)c(C)c1C)OC2=O | inactive | inactive | – | – | – | MIC [2]: 50 µg/mL (≈ 116 µM); MIC [6]: 100 µg/mL (≈ 231 µM); Activity [11]: inactive |
